Source: ChEMBL document CHEMBL1165950, “Design and synthesis of new potent anticancer pyrazoles with high FLT3 kinase inhibitory selectivity” (Bioorg Med Chem, 2010)

Tests used:
Assay type in all cases: functional
[1] = Cytotoxicity against human RPMI8266 cells assessed as cell growth at 100 nM after 48 hrs by sulforhodamine B assay; conditions: read-out: Activity
K562 [2] = assay: Cytotoxicity against human K562 cells assessed as cell growth at 0.01 uM after 48 hrs by sulforhodamine B assay; conditions: K562, 48 h, read-out: Activity
HCT-116 = assay: Cytotoxicity against human HCT116 cells assessed as cell growth at 10 uM; conditions: read-out: Activity
Procedure, shortened: (§1)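 Single-dose NCI-60 screen at 10 µM. Cells were grown in RPMI 1640 with 5% FBS and 2 mM L-glutamine, then treated for 48 h at 37 °C. Protein was measured by SRB staining with absorbance at 515 nm. Percentage growth was recorded, and inhibition percentage was calculated as 100 minus growth percentage.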

HL-60(TB) [3] = assay: Cytotoxicity against human HL-60(TB) cells assessed as cell growth at 0.01 uM after 48 hrs by sulforhodamine B assay; conditions: HL-60, 48 h, read-out: Activity
Procedure, shortened: (§2)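 NCI 60-cell panel. Cells are grown in RPMI 1640 with 5% FBS and 2 mM L-glutamine, seeded at 5000–40,000 cells/well according to doubling time, and preincubated 24 h. Time-zero plates are TCA-fixed. Compound from DMSO stock is given at five 10-fold or 1/2-log concentrations for 48 h at 37 °C, 5% CO2. Suspension cells are fixed with 80% TCA (final 16%) and SRB-stained, with absorbance at 515 nm. Percent growth is derived from Tz, control and test readings.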

MDA-MB-231 = assay: Cytotoxicity against human MDA-MB-231 cells assessed as cell growth at 0.001 uM after 48 hrs by sulforhodamine B assay; conditions: MDA-MB-231, 48 h, read-out: Activity
NCI-H23 = assay: Cytotoxicity against human NCI-H23 cells assessed as cell growth at 10 uM after 48 hrs by sulforhodamine B assay; conditions: NCI-H23, 48 h, read-out: Activity
IGROV-1 = assay: Cytotoxicity against human IGROV1 cells assessed as cell growth at 10 uM; conditions: read-out: Activity; procedure, shortened: as §1
K562 [4] = assay: Cytotoxicity against human K562 cells assessed as cell growth at 10 uM after 48 hrs by sulforhodamine B assay; conditions: K562, 48 h, read-out: Activity
OVCAR-5 [5] = assay: Cytotoxicity against human OVCAR5 cells assessed as cell growth at 0.001 uM after 48 hrs by sulforhodamine B assay; conditions: OVCAR-5, 48 h, read-out: Activity
HT-29 = assay: Cytotoxicity against human HT-29 cells assessed as cell growth at 1 uM after 48 hrs by sulforhodamine B assay; conditions: HT-29, 48 h, read-out: Activity
OVCAR-5 [6] = assay: Cytotoxicity against human OVCAR5 cells assessed as cell growth at 1 uM after 48 hrs by sulforhodamine B assay; conditions: OVCAR-5, 48 h, read-out: Activity
MDA-MB-435 = assay: Cytotoxicity against human MDA-MB-435 cells assessed as cell growth at 100 nM after 48 hrs by sulforhodamine B assay; conditions: MDA-MB-435, 48 h, read-out: Activity
NCI-H322M = assay: Cytotoxicity against human NCI-H322M cells assessed as cell growth at 100 nM after 48 hrs by sulforhodamine B assay; conditions: read-out: Activity
786-0 [7] = assay: Cytotoxicity against human 786-0 cells assessed as cell growth at 1 uM after 48 hrs by sulforhodamine B assay; conditions: 786-0, 48 h, read-out: Activity
Procedure, shortened: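 NCI-60 five-dose screen. Cells were grown in RPMI 1640 with 5% FBS and 2 mM L-glutamine, plated at 5000–40,000 cells/well and preincubated for 24 h. Time-zero plates were TCA-fixed. DMSO-solubilized drug was added at five concentrations (10-fold or ½-log serial dilutions) for 48 h at 37 °C, 5% CO2. Cells were TCA-fixed, stained with 0.4% SRB and read at 515 nm. Percent growth used time-zero, control and test absorbances.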

HOP-62 = assay: Growth inhibition of human HOP62 cells after 48 hrs by sulforhodamine B assay; conditions: HOP-62, 48 h
Procedure, shortened: (§3)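 NCI 60-cell screen, five-dose mode. Cells grown in RPMI 1640 with 5% FBS and 2 mM L-glutamine and plated at 5000-40,000 cells/well according to doubling time. After 24 h preincubation, a Tz plate was TCA-fixed. Five concentrations (10-fold or 1/2 log dilutions) were applied for 48 h at 37 °C. SRB staining read at 515 nm. IC50 taken from [(Ti-Tz)/(C-Tz)]×100 = 50.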

U-251 = assay: Cytotoxicity against human U251 cells assessed as cell growth at 100 nM after 48 hrs by sulforhodamine B assay; conditions: U-251, 48 h, read-out: Activity
PC-3 [8] = assay: Cytotoxicity against human PC3 cells assessed as cell growth at 100 nM after 48 hrs by sulforhodamine B assay; conditions: PC-3, 48 h, read-out: Activity
MOLT-4 = assay: Cytotoxicity against human MOLT4 cells assessed as cell growth at 10 uM; conditions: read-out: Activity
Procedure, shortened: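 NCI-60 screen: cells grown in RPMI 1640 with 5% FBS and 2 mM L-glutamine, plated at 5000–40,000 cells/well according to doubling time, and preincubated 24 h at 37 °C, 5% CO2. The single 10 µM dose (DMSO stock) was added, then incubated 48 h. Cells were TCA-fixed and stained with 0.4% SRB, read at 515 nm, and growth % calculated against time-zero and control plates.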

ACHN = assay: Cytotoxicity against human ACHN cells assessed as cell growth at 10 uM; conditions: read-out: Activity; procedure, shortened: as §1
[9] = Growth inhibition of human Hs 578T cells after 48 hrs by sulforhodamine B assay; conditions: for CC50: read-out: LC50 (the source's name); procedure, shortened: as §3
HOP-92 = assay: Cytotoxicity against human HOP92 cells assessed as cell growth at 100 nM after 48 hrs by sulforhodamine B assay; conditions: HOP-92, 48 h, read-out: Activity
PC-3 [10] = assay: Cytotoxicity against human PC3 cells assessed as cell growth at 0.01 uM after 48 hrs by sulforhodamine B assay; conditions: PC-3, 48 h, read-out: Activity
COLO 205 = assay: Cytotoxicity against human COLO205 cells assessed as cell growth at 100 nM after 48 hrs by sulforhodamine B assay; conditions: COLO 205, 48 h, read-out: Activity
K562 [11] = assay: Cytotoxicity against human K562 cells assessed as cell growth at 1 uM after 48 hrs by sulforhodamine B assay; conditions: K562, 48 h, read-out: Activity
786-0 [12] = assay: Growth inhibition of human 786-0 cells after 48 hrs by sulforhodamine B assay; conditions: 786-0, 48 h; for CC50: read-out: LC50 (the source's name)
Procedure, shortened: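 NCI five-dose SRB assay in RPMI 1640 with 5% FBS and 2 mM L-glutamine. Cells were preincubated 24 h, then exposed 48 h at 37 °C to five concentrations (10-fold or half-log serial dilutions from DMSO stocks). TCA fixation, SRB staining, and absorbance at 515 nm followed. IC50 was taken where [(Ti−Tz)/(C−Tz)]×100 = 50, with Tz as time-zero cell density.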

HL-60(TB) [13] = assay: Cytotoxicity against human HL-60(TB) cells assessed as cell growth at 100 nM after 48 hrs by sulforhodamine B assay; conditions: HL-60, 48 h, read-out: Activity; procedure, shortened: as §2

SMILES	growth at 0.1 µM [1]	growth at 0.01 µM (K562 [2])	growth at 10 µM (HCT-116)	growth at 0.01 µM (HL-60(TB) [3])	growth at 0.001 µM (MDA-MB-231)	growth at 10 µM (NCI-H23)	growth at 10 µM (IGROV-1)	growth at 10 µM (K562 [4])	growth at 0.001 µM (OVCAR-5 [5])	growth at 1 µM (HT-29)	growth at 1 µM (OVCAR-5 [6])	growth at 0.1 µM (MDA-MB-435)	growth at 0.1 µM (NCI-H322M)	growth at 1 µM (786-0 [7])	GI50 (HOP-62)	LC50 (50% lethal concentration) (HOP-62)	TGI (HOP-62)	growth at 0.1 µM (U-251)	growth at 0.1 µM (PC-3 [8])	growth at 10 µM (MOLT-4)	also measured
COc1cc(C)cc(-c2nn(CC#N)cc2-c2ccc(-c3cccc(C(C)=O)c3)nc2)c1	96%	80%	10.3%	91%	102%	-1%	34.6%	9%	74%	4%	21%	11%	95%	15%	3.07 µM	> 100 µM	36.9 µM	95%	85%	28.1%	growth at 10 µM (ACHN): 35.4%; GI50 [9]: 1.28 µM; TGI [9]: 3.87 µM; CC50 [9]: 31.2 µM; growth at 0.1 µM (HOP-92): 89%; growth at 0.01 µM (PC-3 [10]): 88%; growth at 0.1 µM (COLO 205): 88%; growth at 1 µM (K562 [11]): 5%; GI50 (786-0 [12]): 3.52 µM; TGI (786-0 [12]): 93 µM; CC50 (786-0 [12]): > 100 µM; growth at 0.1 µM (HL-60(TB) [13]): 66%
Cc1cc(O)cc(-c2nn(CC#N)cc2-c2ccnc(-c3ccc(Oc4ccccc4)cc3)c2)c1	88%	44%	25.7%	95%	96%	-75%	72.2%	-2%	72%	-65%	35%	89%	95%	-34%	1.17 µM	52.3 µM	24.7 µM	88%	81%	30%	growth at 10 µM (ACHN): 37.6%; GI50 [9]: 2.02 µM; TGI [9]: 6.08 µM; CC50 [9]: > 100 µM; growth at 0.1 µM (HOP-92): 70%; growth at 0.01 µM (PC-3 [10]): 86%; growth at 0.1 µM (COLO 205): 99%; growth at 1 µM (K562 [11]): -13%; GI50 (786-0 [12]): 2.14 µM; TGI (786-0 [12]): 5.38 µM; CC50 (786-0 [12]): 18.9 µM; growth at 0.1 µM (HL-60(TB) [13]): 92%
